Data reported in ChEMBL document CHEMBL2203123, “Synthesis and biological evaluation of some hydrazone derivatives as new anticandidal and anticancer agents” (Eur J Med Chem, 2012).
Converted amounts (≈) assume the structure as drawn.

Columns and labels:
[1] = system: Salmonella typhimurium; assay: Genotoxicity against Salmonella typhimurium TA98 assessed as fold increase in revertants at 0.625 mg/ml after 90 mins by Ames MPF test in absence of S9 fraction relative to baseline; type: toxicity, organism-based; conditions: salmonella enterica subsp. enterica serovar typhimurium, 1.5 h
How it was run: (§1)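 Ames MPF fluctuation test, TA98 and TA100: overnight cultures reincubated 90 min, then exposed 90 min at 37 °C to compounds at 0.156-5 mg/mL (in DMSO) with or without 4.5% v/v S9; indicator medium added, 48 wells per sample scored yellow after 48 h, triplicate. Fold over baseline = mean positive wells / (mean of DMSO control + 1 SD).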

[2] = system: Candida albicans; assay: Antifungal activity against Candida albicans clinical isolate after 24 hrs by microdilution susceptibility assay; type: functional
How it was run: (§2)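 Broth microdilution in Mueller Hinton Broth, compounds from DMSO stocks diluted serially; inocula standardized to 10^6 CFU/mL (McFarland 0.5) from overnight MHB cultures. Plates held 37 °C for 24 h; MIC taken as first well without turbidity, aided by 1% tetrazolium violet added for 3 h at 37 °C. Ketoconazole reference.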

[3] = system: Candida albicans; assay: Antifungal activity against Candida albicans ATCC 10231 after 24 hrs by microdilution susceptibility assay; type: functional; conditions: ATCC 10231, 24 h; how it was run: as §2
[4] = system: Salmonella typhimurium; assay: Genotoxicity against Salmonella typhimurium TA100 assessed as fold increase in revertants at 5 mg/ml after 90 mins by Ames MPF test in presence of S9 fraction relative to baseline; type: toxicity, organism-based; conditions: salmonella enterica subsp. enterica serovar typhimurium, s9, 1.5 h; how it was run: as §1
[5] = system: Salmonella typhimurium; assay: Genotoxicity against Salmonella typhimurium TA100 assessed as fold increase in revertants at 1.25 mg/ml after 90 mins by Ames MPF test in absence of S9 fraction relative to baseline; type: toxicity, organism-based; conditions: salmonella enterica subsp. enterica serovar typhimurium, 1.5 h; how it was run: as §1
[6] = system: Cyberlindnera jadinii; assay: Antifungal activity against Candida utilis NRRL Y-900 after 24 hrs by microdilution susceptibility assay; type: functional; conditions: Williopsis jadinii, NRRL Y-900, 24 h; how it was run: as §2
[7] = Genotoxicity against Salmonella typhimurium TA1535/pSK1002 assessed as induction ratio at 2.5 mg/ml by umuC assay in absence of S9 fraction; type: toxicity, organism-based; conditions: salmonella enterica subsp. enterica serovar typhimurium, Salmonella typhimurium TA1535/pSK1002 without S9 fraction
How it was run: (§3)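 umuC Easy CS: TA1535/pSK1002 grown overnight in ampicillin TG medium at 37 °C, then exposed 2 h at 37 °C to compounds at 5, 2.5, 1.25, 0.63 mg/mL with or without S9. Diluted into fresh medium for 2 h growth (OD600), then β-galactosidase with ONPG 30 min at 28 °C, OD420. Positive controls 2-aminoanthracene (+S9), […] (−S9).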

[8] = system: Salmonella typhimurium; assay: Genotoxicity against Salmonella typhimurium TA1535/pSK1002 assessed as growth factor ratio at 5 mg/ml by umuC assay in presence of S9 fraction; type: toxicity, organism-based; conditions: salmonella enterica subsp. enterica serovar typhimurium; how it was run: as §3
[9] = system: Salmonella typhimurium; assay: Genotoxicity against Salmonella typhimurium TA98 assessed as fold increase in revertants at 5 mg/ml after 90 mins by Ames MPF test in absence of S9 fraction relative to baseline; type: toxicity, organism-based; conditions: salmonella enterica subsp. enterica serovar typhimurium, 1.5 h; how it was run: as §1
[10] = Genotoxicity against Salmonella typhimurium TA1535/pSK1002 assessed as induction ratio at 1.25 mg/ml by umuC assay in presence of S9 fraction; type: toxicity, organism-based; conditions: salmonella enterica subsp. enterica serovar typhimurium, Salmonella typhimurium TA1535/pSK1002 with S9 fraction; how it was run: as §3
[11] = system: Salmonella typhimurium; assay: Genotoxicity against Salmonella typhimurium TA98 assessed as fold increase in revertants at 2.5 mg/ml after 90 mins by Ames MPF test in absence of S9 fraction relative to baseline; type: toxicity, organism-based; conditions: salmonella enterica subsp. enterica serovar typhimurium, 1.5 h; how it was run: as §1
[12] = system: Salmonella typhimurium; assay: Genotoxicity against Salmonella typhimurium TA1535/pSK1002 assessed as growth factor ratio at 2.5 mg/ml by umuC assay in presence of S9 fraction; type: toxicity, organism-based; conditions: salmonella enterica subsp. enterica serovar typhimurium; how it was run: as §3
[13] = system: Salmonella typhimurium; assay: Genotoxicity against Salmonella typhimurium TA98 assessed as fold increase in revertants at 0.3125 mg/ml after 90 mins by Ames MPF test in presence of S9 fraction relative to baseline; type: toxicity, organism-based; conditions: salmonella enterica subsp. enterica serovar typhimurium, s9, 1.5 h; how it was run: as §1
[14] = system: Salmonella typhimurium; assay: Genotoxicity against Salmonella typhimurium TA1535/pSK1002 assessed as growth factor ratio at 0.63 mg/ml by umuC assay in presence of S9 fraction; type: toxicity, organism-based; conditions: salmonella enterica subsp. enterica serovar typhimurium; how it was run: as §3
[15] = system: Pichia kudriavzevii; assay: Antifungal activity against Candida krusei NRRL Y-7179 after 24 hrs by microdilution susceptibility assay; type: functional; conditions: NRRL Y-7179, 24 h; how it was run: as §2
[16] = system: Salmonella typhimurium; assay: Genotoxicity against Salmonella typhimurium TA1535/pSK1002 assessed as growth factor ratio at 2.5 mg/ml by umuC assay in absence of S9 fraction; type: toxicity, organism-based; conditions: salmonella enterica subsp. enterica serovar typhimurium; how it was run: as §3
[17] = system: Salmonella typhimurium; assay: Genotoxicity against Salmonella typhimurium TA100 assessed as fold increase in revertants at 0.625 mg/ml after 90 mins by Ames MPF test in absence of S9 fraction relative to baseline; type: toxicity, organism-based; conditions: salmonella enterica subsp. enterica serovar typhimurium, 1.5 h; how it was run: as §1
[18] = system: Salmonella typhimurium; assay: Genotoxicity against Salmonella typhimurium TA98 assessed as fold increase in revertants at 1.25 mg/ml after 90 mins by Ames MPF test in presence of S9 fraction relative to baseline; type: toxicity, organism-based; conditions: salmonella enterica subsp. enterica serovar typhimurium, s9, 1.5 h; how it was run: as §1
[19] = system: Salmonella typhimurium; assay: Genotoxicity against Salmonella typhimurium TA1535/pSK1002 assessed as growth factor ratio at 0.63 mg/ml by umuC assay in absence of S9 fraction; type: toxicity, organism-based; conditions: salmonella enterica subsp. enterica serovar typhimurium; how it was run: as §3
[20] = system: Candida parapsilosis; assay: Antifungal activity against Candida parapsilosis NRRL Y-12696 after 24 hrs by microdilution susceptibility assay; type: functional; conditions: Lodderomyces parapsilosis, NRRL Y-12696, 24 h; how it was run: as §2
[21] = system: Salmonella typhimurium; assay: Genotoxicity against Salmonella typhimurium TA98 assessed as fold increase in revertants at 0.156 mg/ml after 90 mins by Ames MPF test in absence of S9 fraction relative to baseline; type: toxicity, organism-based; conditions: salmonella enterica subsp. enterica serovar typhimurium, 1.5 h; how it was run: as §1
[22] = system: Salmonella typhimurium; assay: Genotoxicity against Salmonella typhimurium TA98 assessed as fold increase in revertants at 0.3125 mg/ml after 90 mins by Ames MPF test in absence of S9 fraction relative to baseline; type: toxicity, organism-based; conditions: salmonella enterica subsp. enterica serovar typhimurium, 1.5 h; how it was run: as §1
[23] = system: Salmonella typhimurium; assay: Genotoxicity against Salmonella typhimurium TA1535/pSK1002 assessed as induction ratio at 0.63 mg/ml by umuC assay in absence of S9 fraction; type: toxicity, organism-based; conditions: salmonella enterica subsp. enterica serovar typhimurium; how it was run: as §3
[24] = system: Salmonella typhimurium; assay: Genotoxicity against Salmonella typhimurium TA98 assessed as fold increase in revertants at 1.25 mg/ml after 90 mins by Ames MPF test in absence of S9 fraction relative to baseline; type: toxicity, organism-based; conditions: salmonella enterica subsp. enterica serovar typhimurium, 1.5 h; how it was run: as §1
[25] = system: Salmonella typhimurium; assay: Genotoxicity against Salmonella typhimurium TA100 assessed as fold increase in revertants at 0.156 mg/ml after 90 mins by Ames MPF test in absence of S9 fraction relative to baseline; type: toxicity, organism-based; conditions: salmonella enterica subsp. enterica serovar typhimurium, 1.5 h; how it was run: as §1
[26] = system: Salmonella typhimurium; assay: Genotoxicity against Salmonella typhimurium TA98 assessed as fold increase in revertants at 0.625 mg/ml after 90 mins by Ames MPF test in presence of S9 fraction relative to baseline; type: toxicity, organism-based; conditions: salmonella enterica subsp. enterica serovar typhimurium, s9, 1.5 h; how it was run: as §1
[27] = system: Salmonella typhimurium; assay: Genotoxicity against Salmonella typhimurium TA100 assessed as fold increase in revertants at 0.3125 mg/ml after 90 mins by Ames MPF test in presence of S9 fraction relative to baseline; type: toxicity, organism-based; conditions: salmonella enterica subsp. enterica serovar typhimurium, s9, 1.5 h; how it was run: as §1
[28] = system: A549; assay: Cytotoxicity against human A549 cells after 24 hrs by XTT assay; type: functional, cell-based; conditions: A549, 24 h
How it was run: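 A549 cells in RPMI 1640 with 10% fetal calf serum, penicillin/streptomycin, 37 °C, 5% CO2; 20,000 cells/well seeded, after 24 h exposed to compounds at 0.00316 µM-10 mM for 24 h. XTT mitochondrial activity read at 480 nm (reference 680 nm) after 3 h; % inhibition per concentration, IC50 by non-linear regression.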

## CN(C)c1ccc(/C=N/NC(=O)CSc2nnnn2C)cc1
[1]
  fold change (FC): 1.59
[2]
  MIC: 125 µg/mL (≈ 391 µM)
[3]
  MIC: 125 µg/mL (≈ 391 µM)
[4]
  fold change (FC): 0.26
[5]
  fold change (FC): 1
[6]
  MIC: 125 µg/mL (≈ 391 µM)
[7]
  fold induction at 2.5 mg/ml: 0.88
[8]
  Ratio: 2.82
[9]
  fold change (FC): 0
[10]
  fold induction at 1.25 mg/ml: 0.67
[11]
  fold change (FC): 0
[12]
  Ratio: 1.992
[13]
  fold change (FC): 0.57
[14]
  Ratio: 1.268
[15]
  MIC: 62.5 µg/mL (≈ 196 µM)
[16]
  Ratio: 1.743
[17]
  fold change (FC): 1.38
[18]
  fold change (FC): 0.86
[19]
  Ratio: 0.962
[20]
  MIC: 500 µg/mL (≈ 1570 µM)
[21]
  fold change (FC): 0.32
[22]
  fold change (FC): 1.27
[23]
  Ratio: 1.36
[24]
  fold change (FC): 0.64
[25]
  fold change (FC): 1.9
[26]
  fold change (FC): 1
[27]
  fold change (FC): 0.47
[28]
  IC50: 100 µM
